Sampled rows, rich in hits. Any-hit rate of the full collection: about 2%.
Jurkat tox 60K: cytotoxic compounds reducing Jurkat cell viability | Jurkat E6.1 viability, ATP luminescence, 48 h | inhibition, % at 4 µM | 56,000 tested, 1.2% active | AID 463;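 active = inhibition above the mean inhibition of all tested compounds plus 3 SD, cut at about 28% in these data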
HEK293 NFkB inh: lowers PMA/ionomycin-induced NF-kB signal in HEK293 cells. 62,000 tested, 0.21% active. HEK-293 NF-kB luciferase reporter, luminescence. inhibition, % at 3 µM;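 active = inhibition above the mean of all tested compounds plus 3 SD, cut at about 40% in these data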;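 note: 0% = stimulated DMSO wells and 100% = 10 µM reference inhibitor 5653914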
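Timing: 1 h pretreatment, 16 h stimulation, 37 °C; system: HEK-293 cells with stable firefly luciferase reporter driven by four HIV NF-kB elements; doses: 3 µM once, 0.30% DMSO; measured by: luciferase luminescence; control set: DMSO and 10 µM reference inhibitor; repeats: single test; reagent: PMA plus ionomycin mix as NF-kB-activating stimulus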
HER2 expr 66K: inhibitors of human Her2 kinase expression; SKBR-3 HER2 protein level, AlphaScreen, 18-24 h; active compounds read low; HER2 level % of control, % at 10 µM; 65,000 tested, 0.69% active; AID 645;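 active = HER2 level under 5% of the carrier-only control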;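 note: 100% = DMSO carrier and 0% = 500 nM PU-H71 HSP90 inhibitor; lower value means stronger loss of Her2 protein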
SK-BR-3 tox 24h: SK-BR-3 proliferation inhibitors; SK-BR-3 viability, CellTiter-Glo ATP luminescence, 24 h; active compounds read low; viability, % at 10 µM; 41,000 tested, 0.47% active; AID 847;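 active = viability at or below the median of all test compounds minus 3 SD, in both replicates if run twice, cut at about 45% in these data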;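 note: 100% = median untreated cell wells and 0% = median positive control drug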
The depositor's hits bear a star; · = not tested or not shown.

SMILES	Jurkat tox 60K	HEK293 NFkB inh	HER2 expr 66K	SK-BR-3 tox 24h
CCC1CCCCN1S(=O)(=O)c1ccc(C(=O)Nc2nnc(-c3cccs3)o2)cc1 (stereo unspecified)	82*	34	90	71
Cc1nc2ccccc2n1CC(=O)NCc1ccccc1	41*	18	128	113
CC(C(=O)Nc1nc2ccccc2[nH]1)N1C(=O)C2CC=CCC2C1=O (stereo unspecified)	-5	11	107	·
CC(=O)NC(c1ccco1)c1ccc2cccnc2c1O (stereo unspecified)	74*	9	45	·
Fc1cc2ncn(Cc3ccccc3)c2cc1F	5	8	109	84
Cc1ccc(N(CC(=O)NC2CC3CCC2C3)S(C)(=O)=O)cc1C (stereo unspecified)	·	18	-28*	90
CC(C(=O)OCC(=O)Nc1ccc2c(c1)OCO2)N1C(=O)c2ccccc2C1=O (stereo unspecified)	-5	9	99	·
CC(C)CNC(=O)C1C2C=CC(C2)C1C(=O)O (stereo unspecified)	5	22	89	111
Cn1c(C(=O)O)c(CC(=O)NCC2COc3ccccc3O2)c2ccccc21 (stereo unspecified)	5	14	96	52
COc1cccc(NC(=O)N2CCC(C(N)=O)(N3CCCCC3)CC2)c1	-2	-7	50	40*
CCOC(=O)c1c(C)oc2cc(Br)c(OC)cc12	-3	13	102	·
Nc1ccc(N2CCCCCC2)cc1	37*	10	30	71
COCc1nc2ccccc2n1Cc1ccccc1	·	4	103	·
O=c1nc(N2CCOCC2)ccn1Cc1ccc(Br)cc1	-5	19	103	107
CCOC(=O)c1cnn(-c2ncnc3c2cnn3Cc2ccccc2)c1N	1	9	84	·
COc1cccc(OCC(=O)Nc2c(C(=O)Nc3ccc(OC)cc3OC)oc3ccccc23)c1	-5	8	16	·
COC(=O)c1sccc1NC(=O)c1ccc(OC)cc1	0	-4	67	91
O=c1[nH]c2cc3c(cc2cc1C(c1nnnn1C1CCCCC1)N1CCSCC1)OCCO3 (stereo unspecified)	2	2	56	90
CC(=O)Nc1ccc(S(=O)(=O)N2CCN(c3nc(NC4CCCC4)c4ccccc4n3)CC2)cc1	2	18	-9.2*	41*
CCn1cnc2scc(-c3ccccc3)c2c1=O	4	11	99	94
CCOC(=O)c1ccccc1NC(=O)Cn1c(-c2nonc2N)nc2ccccc21	98*	47*	51	68
Cc1cc(C)n(-c2nnc3n2N=C(c2c[nH]c4ccccc24)CS3)n1	57*	6	72	87
O=C(Cn1cnc2sc(-c3ccccc3)cc2c1=O)NCc1ccco1	42*	7	68	107
COCCN(CCOC)S(=O)(=O)c1ccc(C(=O)Nc2nnc(C)o2)cc1	9	28	104	19*
Cn1c(=O)c2c(nc(CN3CCN(c4ccc(F)cc4)CC3)n2Cc2ccccc2F)n(C)c1=O	-2	14	65	103
SMILES	Jurkat tox 60K	HEK293 NFkB inh	HER2 expr 66K	SK-BR-3 tox 24h
CC1=CC(C)(C)Nc2ccc(C)cc21	6	6	100	·
CCc1nn2cc(-c3ccccc3)nc2s1	-3	-4	·	87
COc1cccc(C2=CC(c3cc(OC)ccc3OC)n3nnnc3N2)c1 (stereo unspecified)	90*	10	42	64
O=C(Nc1ccc(N2CCOCC2)cc1)Nc1ccc2nc(-c3ccco3)c(-c3ccco3)nc2c1	83*	-21	21	76
O=C(CCN1C(=O)C2C3C=CC(C3)C2C1=O)NCCN1CCCc2ccccc21 (stereo unspecified)	6	17	110	30*
CC(CCc1ccc(O)cc1)N(C)CCc1ccccc1 (stereo unspecified)	5	-2	89	·
COc1cccc(C2=CC(c3cccc(OC)c3OC(F)F)n3nnnc3N2)c1 (stereo unspecified)	7	-5	97	57
CCCOc1ccc(C(=O)CCN2CCCCC2)cc1	0	-1	-20*	85
O=C(O)c1cccc(COc2ccc(CO)cc2Cl)c1	7	94*	117	107
OCCNc1nc(C2CC2)nc2c1nnn2Cc1ccccc1Cl	7	3	80	69
COc1ccc2c(c1)sc1nc(-c3ccccc3)cn12	100*	67*	67	96
COc1ccc2c(c1OC)C(=O)OC2Nc1ccccc1S(=O)(=O)C(F)F (stereo unspecified)	3	18	-21*	97
CC(C)C(NC(=O)c1cccs1)c1nnc(SCC(=O)Nc2nccs2)n1C (stereo unspecified)	5	9	155	111
CC1(C)CCCC2=C1CC1C(=O)N(Cc3cccnc3)C(=O)C1C2 (stereo unspecified)	0	10	-22*	110

Compound activity (PubChem BioAssay)
